# Bioassay records as filed in PubChem BioAssay.
# Shown are actives, neighbours in structure and some others; about 3.1% of the full set was active somewhere.
# UBC9 SUMO inh: blocks human SUMOylation mediated by UBC9. HTRF SUMOylation assay, SAE1/SAE2 + UBC9, in vitro. inhibition, % at 35 µM. P63279. 290,000 tested, 0.36% active; in the data active = inhibition above about 50%, passing the limit was not always enough; inconclusive = no clear call, values can overlap the other calls
# Target sequence (P63279 whole entry, looked up): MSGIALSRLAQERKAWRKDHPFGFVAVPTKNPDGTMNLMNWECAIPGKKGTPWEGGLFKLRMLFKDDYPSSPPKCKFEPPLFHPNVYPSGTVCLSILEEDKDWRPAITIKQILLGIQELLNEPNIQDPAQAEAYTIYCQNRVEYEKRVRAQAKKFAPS
# HCV core dimer: HCV core protein dimerization inhibition. 300,000 tested, 0.33% active. inhibition, % at 5 µM. TR-FRET GST/Flag-core106 dimerization, 1536-well;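 active = inhibition above the mean of all tested compounds plus 3 SD, set per screening campaign, cut at about 45% in these data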
#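 Assay system: tagged HCV core106 pair (GST and Flag); medium: KF-containing HEPES buffer, pH 7.45, DTT, CHAPS, BSA; also added: Eu donor and XL665 acceptor anti-tag antibodies; dosing: 5 µM single dose; timing: compound-protein-antibody incubation 4 h at 22.5 °C; signal: TR-FRET 671 and 617 nm emission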
# NS3 helicase inh: inhibitors of Hepatitis C virus NS3 helicase; AID 1800; NS3 helicase DNA unwinding, Cy5 molecular beacon fluorescence; 290,000 tested, 0.56% active; inhibition, % at 10.9 µM;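 active = inhibition above the mean of all tested compounds plus 3 SD, set per campaign, cut at about 35% in these data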
#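 Test system: hepatitis C virus NS3 helicase domain fragment enzyme. Also added: annealed dual-labelled DNA beacon duplex, ATP-started. Timing: 60 min unwinding reaction at 25 °C after ATP addition. Technique: Cy5 fluorescence. Measure: % inhibition of unwinding.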
# PHOSPHO1 inh: inhibitors of human PHOSPHO1 phosphatase; Q8TCT1; recombinant PHOSPHO1, absorbance phosphatase assay; inhibition, % at 13.3 µM; 290,000 tested, 1.1% active; AID 1565; in the data active = inhibition above about 60%
# Target sequence (Q8TCT1 whole entry, looked up): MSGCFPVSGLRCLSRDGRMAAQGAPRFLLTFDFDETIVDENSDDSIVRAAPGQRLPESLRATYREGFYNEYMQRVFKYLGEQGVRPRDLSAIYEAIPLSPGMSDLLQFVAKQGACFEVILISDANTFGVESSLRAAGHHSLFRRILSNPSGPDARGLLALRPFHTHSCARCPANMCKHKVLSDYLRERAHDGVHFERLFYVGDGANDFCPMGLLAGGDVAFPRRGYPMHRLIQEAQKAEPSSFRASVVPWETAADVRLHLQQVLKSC
# IMP-1 inh: inhibitors of Pseudomonas aeruginosa IMP-1 metallo-beta-lactamase | inhibition, % at 5.6 µM | AID 1556 | purified IMP-1, nitrocefin hydrolysis, epi-absorbance fluorescence | 290,000 tested, 0.45% active;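 active = inhibition above the mean plus 3 SD of all compounds in the same screening run, cut at about 4.5% in these data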
#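 Material – recombinant IMP-1 enzyme, purified · Amount – IMP-1 0.2 nM before substrate addition · Medium – HEPES buffer pH 7.1 with ZnSO4 and Brij 35 · Timing – 25 °C, 15 min preincubation, 25 min reaction · Measured by – plate fluorescence quenching by hydrolysis product, ex 480/em 530 nm · Read-out – percent enzyme inhibition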
# VIM-2 inh: inhibitors of Pseudomonas aeruginosa VIM-2 metallo-beta-lactamase. purified VIM-2, nitrocefin hydrolysis, epi-absorbance fluorescence. inhibition, % at 5.6 µM. AID 1527. 290,000 tested, 0.89% active;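 active = inhibition above the mean of all tested compounds plus 3 SD, cutoff set per screening run, cut at about 7.5% in these data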;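 note: red hydrolysis product quenches plate fluorescence so inhibitors raise well fluorescence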
# NS3 helicase cf: HCV NS3 helicase inhibition, confirmation assay; 1,600 tested, 31% active; inhibition, % at 10.9 µM; NS3 helicase DNA unwinding, Cy5 molecular beacon fluorescence; shares compounds with NS3 helicase inh;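 active = inhibition above the mean of all tested compounds plus 3 SD, cutoff set per campaign, cut at about 36% in these data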
# FID counter trip: intercalator displacement, NS3 helicase counter-screen | shares compounds with NS3 helicase inh | DNA fluorescent intercalator displacement, fluorescence | inhibition, % at 7.9 µM | 1,600 tested, 4% active | AID 1945; in the data active = inhibition above about 37%;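 note: higher means more displacement of ethidium bromide from the DNA hairpin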
# FID counter DR: DNA intercalator displacement in dose response; AID 2172; shares compounds with NS3 helicase inh; IC50, µM; fluorescent intercalator displacement from DNA, fluorescence; 120 tested, under 10 active; call rule not given here
# Numbers stand for hits; 0 = inactive; ? = inconclusive; - = no result shown.
SMILES,UBC9 SUMO inh,HCV core dimer,NS3 helicase inh,PHOSPHO1 inh,IMP-1 inh,VIM-2 inh,NS3 helicase cf,FID counter trip,others
CCOC(=O)c1cnc(-n2nc(C)cc2C)nc1N(C)C,0,0,0,0,0,0,-,-,
CCOc1ccc(/C=C/C(=O)c2cc(Br)ccc(=O)c2O)cc1,0,0,59,0,0,0,77,0,FID counter DR=0
N=C1C(=O)OCC1c1ccccc1NC(=O)CN1CCOCC1 (stereo unspecified),0,0,0,0,0,0,-,-,
CCCNC(=O)CN1C(=O)COc2ccc(S(=O)(=O)N3CCCCCC3)cc21,0,0,0,0,0,0,-,-,
CC(=O)N1CCN(Cc2nc3cc(NC(=O)c4cccc(Br)c4)ccc3n2C)CC1,0,0,0,0,0,0,-,-,
Cc1ccc(NC(=O)CSc2nc(O)cc(=O)n2-c2ccc(C)cc2)cc1,-,0,48,0,0,0,36,0,
CCCC(=O)Nc1cccc(NC(=O)c2ccc([N+](=O)[O-])cc2Cl)c1,0,0,53,0,0,0,0,0,
COCCn1c(C)cc(C(=O)CSc2nc3ccccc3s2)c1C,0,0,0,0,0,0,-,-,
CC(=O)c1cccc(NC(=O)N2C3CCCC2CC(NC(=O)C2CC2)C3)c1 (stereo unspecified),0,0,0,0,0,0,-,-,
CC(C)c1ccc(OCC(=O)NC(Cc2c[nH]c3ccccc23)C(=O)O)cc1 (stereo unspecified),0,0,48,0,0,0,62,0,
COC(=O)c1ccc(N)cc1O,0,0,0,0,0,0,-,-,
O=C(N/N=C\C=C\c1ccco1)C1COc2ccccc2O1 (stereo unspecified),0,0,44,0,0,0,0,0,
O=C(CCN1C(=O)/C(=C/c2cccs2)SC1=S)Nc1cccc(C(=O)O)c1,0,0,36,0,0,0,58,0,
O=C(NC(Cc1ccccc1)C(=O)O)/C(=C/c1ccc(Br)cc1)NC(=O)c1ccc(Br)o1 (stereo unspecified),0,0,41,0,0,0,38,0,
COc1ccc(O[C@H]2C=C[C@@H](c3ccccc3)O[C@@H]2CO/N=C(\C)CCC(=O)OC[C@H]2O[C@H](c3ccccc3)C=C[C@@H]2Oc2ccc(OC)cc2)cc1,0,0,0,0,0,0,-,-,
N#C/C(=C(\O)c1cc(Cl)sc1Cl)c1nc2ccccc2[nH]1,0,0,43,0,0,0,0,0,
O=C1CC(C(=O)N2CCc3ccccc32)CN1c1ccc(F)cc1 (stereo unspecified),0,0,0,0,0,0,-,-,
Cc1ccc(S(=O)(=O)N2CCC(C(=O)NC3CC(C)(C)NC(C)(C)C3)CC2)cc1,0,0,0,0,0,0,-,-,
CCN(CC)S(=O)(=O)c1cc(C(=O)Nc2cc(C)[nH]n2)ccc1Cl,0,0,0,0,0,0,-,-,
COc1cccc(CNC(=O)C(NS(=O)(=O)c2ccc3c(c2)CCN3C(C)=O)C(C)C)c1 (stereo unspecified),-,0,0,0,0,0,-,-,
CC(C)(C)c1nnc(NC(=O)C2CC(=O)N(CCc3ccc(F)cc3)C2)s1 (stereo unspecified),0,0,0,0,0,0,-,-,
CCc1csc(CCNC(=O)C2CCC(=O)N(Cc3cccc(C(F)(F)F)c3)C2)n1 (stereo unspecified),0,0,0,0,0,0,-,-,
CCc1ccc(C2C(C#N)=C(N)SC(N)=C2C#N)cc1,0,0,0,0,0,0,-,-,
COc1ccc(S(=O)(=O)/N=C2/NC(=O)/C(=C\c3ccco3)S2)cc1,0,0,37,0,0,0,60,0,
COc1ccccc1CN1CC(C(=O)N(C)Cc2[nH]c3ccccc3c2C)CCC1=O (stereo unspecified),0,0,0,0,0,0,-,-,
SMILES,UBC9 SUMO inh,HCV core dimer,NS3 helicase inh,PHOSPHO1 inh,IMP-1 inh,VIM-2 inh,NS3 helicase cf,FID counter trip,others
C/C(=C/c1ccccc1)C(=O)N1CCN(c2ccc(F)cc2)CC1,0,0,0,0,0,0,-,-,
CCOC(=O)C1CCCN(C(=S)NC2CCCC2)C1 (stereo unspecified),0,0,0,0,0,0,-,-,
Cc1ccc(CNC(=O)C2CCC(=O)N2C(C)C)cc1 (stereo unspecified),0,0,0,0,0,0,-,-,
CC1CCc2c(sc3nc(SCC(=O)O)n(-c4ccccc4)c(=O)c23)C1 (stereo unspecified),0,0,37,0,0,0,0,0,
O=S(=O)(NC1CCCCC1)c1ccc(Cl)s1,0,0,52,0,0,0,0,0,
CC(=O)c1ccc2c(c1)C1C=CCC1C(C(=O)O)N2 (stereo unspecified),78,-,51,0,0,0,90,0,
Cc1cccc2sc(NC(=O)C3CSC4(C)CCC(=O)N34)nc12 (stereo unspecified),0,0,0,0,0,0,-,-,
CC1=C([N+](=O)[O-])C(c2ccccc2Cl)NC(=O)N1 (stereo unspecified),0,0,0,0,0,0,-,-,
O=C1S/C(=C\C=C\c2ccco2)C(=O)N1c1ccccc1,0,0,49,0,0,0,45,0,
COC(=O)c1c(-c2ccco2)csc1NC(=O)C1CC=CCC1C(=O)O (stereo unspecified),0,0,36,0,0,0,0,0,
NC(=O)c1ccc(NC(=O)CN2C(=O)NC(c3ccccc3)(c3ccccc3)C2=O)cc1,0,0,0,0,0,0,-,-,
CC(=O)Nc1ccc(OC(=O)N2CCCC2)cc1,0,0,0,0,0,0,-,-,
O=C(Cc1ccc(Br)cc1)N1CCN(C(=O)c2ccco2)CC1,0,0,38,0,0,0,0,0,
Cc1ccc(-c2cc(C(=O)O)c3cc(Br)ccc3n2)o1,0,0,38,0,0,0,79,0,
CC(=O)Nc1ccc(S(=O)(=O)NNC(=O)COc2ccc(Cl)cc2Cl)cc1,0,0,37,0,0,0,0,0,
O=C1S/C(=C\C=C\c2ccco2)C(=O)N1c1ccc(O)cc1,0,51,129,0,7.2,0,0,0,
C[C@H](NC(=O)C1CCN(S(=O)(=O)c2ccccc2)CC1)C(=O)NCc1ccc(Cl)c(Cl)c1,0,0,0,0,0,0,-,-,
O=C(Nc1ccccc1C(=O)NCCCN1CCOCC1)c1cccc([N+](=O)[O-])c1,0,0,0,0,0,0,-,-,
